{"source": "ChEMBL document CHEMBL2151002", "about": "(J Med Chem, 2012)", "key": {"[1]": {"system": "Radical scavenging activity", "assay": "Antioxidant activity assessed as DPPH radical scavenging activity", "assay_type": "functional", "procedure,_shortened": "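Methanolic compound solutions (20–250 µM) mixed 1:1 with 200 µM methanolic DPPH and shaken at 30 °C for 20 min. Absorbance read at 517 nm. Controls were DPPH plus methanol; methanol alone served as background. % scavenging = (A control − A sample)/A control × 100, giving IC50.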"}, "[2]": {"species_on_record": "Rattus norvegicus", "assay": "Selectivity ratio of Ki for rat cloned dopamine D2L receptor to Ki for rat cloned dopamine D3 receptor"}, "[3]": {"target": "D(2) dopamine receptor (Rattus norvegicus, UniProt P61169)", "sequence (P61169 whole entry)": "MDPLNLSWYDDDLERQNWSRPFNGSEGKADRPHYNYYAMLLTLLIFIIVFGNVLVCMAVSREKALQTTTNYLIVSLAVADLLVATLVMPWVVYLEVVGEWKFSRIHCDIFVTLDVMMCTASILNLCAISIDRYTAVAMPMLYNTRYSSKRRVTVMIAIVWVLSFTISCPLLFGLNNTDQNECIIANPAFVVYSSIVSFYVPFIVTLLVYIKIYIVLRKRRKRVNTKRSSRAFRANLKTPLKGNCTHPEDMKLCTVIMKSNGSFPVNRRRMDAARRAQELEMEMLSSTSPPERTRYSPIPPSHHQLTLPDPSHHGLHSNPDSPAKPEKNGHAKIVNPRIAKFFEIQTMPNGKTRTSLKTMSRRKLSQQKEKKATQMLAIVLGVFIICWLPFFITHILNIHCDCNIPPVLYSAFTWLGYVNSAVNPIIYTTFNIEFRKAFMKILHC", "assay": "Displacement of [3H]spiroperidol from rat cloned dopamine D2L receptor expressed in HEK293 cells", "assay_type": "cell-based"}, "[4]": {"target": "D(3) dopamine receptor (Rattus norvegicus, UniProt P19020)", "sequence (P19020 whole entry)": "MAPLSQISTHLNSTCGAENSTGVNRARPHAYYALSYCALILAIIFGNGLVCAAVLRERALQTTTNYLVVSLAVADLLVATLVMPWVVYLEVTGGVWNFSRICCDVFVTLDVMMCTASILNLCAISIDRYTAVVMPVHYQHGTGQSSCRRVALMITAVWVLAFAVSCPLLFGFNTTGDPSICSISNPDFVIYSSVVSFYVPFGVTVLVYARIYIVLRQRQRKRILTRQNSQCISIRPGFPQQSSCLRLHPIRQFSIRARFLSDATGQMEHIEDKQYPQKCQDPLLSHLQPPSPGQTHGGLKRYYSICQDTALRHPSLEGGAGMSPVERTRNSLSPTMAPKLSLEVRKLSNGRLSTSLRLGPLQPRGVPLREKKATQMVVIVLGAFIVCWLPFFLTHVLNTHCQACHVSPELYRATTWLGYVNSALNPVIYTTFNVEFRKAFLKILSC", "assay": "Displacement of [3H]spiroperidol from rat cloned dopamine D3 receptor expressed in HEK293 cells", "assay_type": "cell-based"}, "[5]": {"system": "Rattus norvegicus", "assay": "Reversal of reserpine-induced akinesia in Sprague-Dawley rat at 5 umol/kg, sc administered 18 hrs post reserpine challenge measured for 6 hrs", "assay_type": "functional, organism-based"}, "[6]": {"target": "D(3) dopamine receptor (Homo sapiens, UniProt P35462)", "sequence (P35462 whole entry)": "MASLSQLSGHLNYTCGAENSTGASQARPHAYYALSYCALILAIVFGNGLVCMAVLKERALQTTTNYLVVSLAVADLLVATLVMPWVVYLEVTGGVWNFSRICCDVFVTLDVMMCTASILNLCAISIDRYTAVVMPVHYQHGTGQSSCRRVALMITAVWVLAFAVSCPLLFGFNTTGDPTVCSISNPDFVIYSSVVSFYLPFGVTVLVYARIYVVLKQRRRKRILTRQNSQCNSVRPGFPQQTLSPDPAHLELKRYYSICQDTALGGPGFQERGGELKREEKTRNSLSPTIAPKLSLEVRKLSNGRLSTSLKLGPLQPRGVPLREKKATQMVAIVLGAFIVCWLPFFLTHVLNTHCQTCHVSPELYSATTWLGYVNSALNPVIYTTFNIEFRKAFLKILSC", "assay": "Agonist activity at human cloned dopamine D3 receptor expressed in CHO cells by [35S]GTPgammaS binding assay", "assay_type": "functional, cell-based"}, "[7]": {"target": "T1, D(2) dopamine receptor (Homo sapiens, UniProt P14416)", "T1 sequence (P14416 whole entry)": "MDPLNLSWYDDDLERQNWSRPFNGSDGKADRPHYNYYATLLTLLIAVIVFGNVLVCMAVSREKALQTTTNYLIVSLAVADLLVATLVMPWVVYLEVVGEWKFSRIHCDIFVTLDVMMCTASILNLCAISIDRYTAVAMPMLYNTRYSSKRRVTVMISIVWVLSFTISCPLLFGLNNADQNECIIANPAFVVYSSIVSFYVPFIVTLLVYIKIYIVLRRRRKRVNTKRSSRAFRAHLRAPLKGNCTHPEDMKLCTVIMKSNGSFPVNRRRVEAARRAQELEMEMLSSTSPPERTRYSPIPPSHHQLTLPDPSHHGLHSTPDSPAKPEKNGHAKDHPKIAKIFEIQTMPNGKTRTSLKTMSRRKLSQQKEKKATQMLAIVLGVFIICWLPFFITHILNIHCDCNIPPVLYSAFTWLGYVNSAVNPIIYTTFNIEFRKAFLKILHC", "assay": "Agonist activity at human cloned dopamine D2 receptor expressed in CHO cells by [35S]GTPgammaS binding assay", "assay_type": "functional, cell-based"}, "[8]": {"target": "T1, D(2) dopamine receptor", "assay": "Agonist activity at human cloned dopamine D2 receptor expressed in CHO cells by [35S]GTPgammaS binding assay relative to dopamine", "assay_type": "functional, cell-based"}, "[9]": {"system": "Rattus norvegicus", "assay": "Reversal of reserpine-induced akinesia in Sprague-Dawley rat at 10 umol/kg, sc administered 18 hrs post reserpine challenge measured for 6 hrs", "assay_type": "functional, organism-based"}}, "note": "Activity calls are given as the source filed them. The calls are words filed in the database; no cut-off is given here.", "data": [{"compound": "CCCN(CCN1CCN(c2ccc3[nH]ccc3c2)CC1)C1CCc2nc(N)sc2C1", "note": "(racemic)", "values": [{"measurement": "Activity", "setting": "[1]", "value": "Dose-dependent effect"}, {"measurement": "IC50", "setting": "[1]", "value": 14.5, "unit": "µM"}, {"measurement": "Ratio Ki", "setting": "[2]", "value": 24.3}, {"measurement": "Ki", "setting": "[3]", "value": 46.7, "unit": "nM"}, {"measurement": "Ki", "setting": "[4]", "value": 1.92, "unit": "nM"}]}, {"compound": "CCCN(CCCCN1CCN(C(=O)c2cc3ccccc3[nH]2)CC1)C1CCc2nc(N)sc2C1", "note": "(racemic)", "values": [{"measurement": "Ki", "setting": "[4]", "value": 1.74, "unit": "nM"}]}, {"compound": "CCCN(CCN1CCN(C(=O)c2c[nH]c3ccc(O)cc23)CC1)C1CCc2nc(N)sc2C1", "note": "(configuration not stated)", "values": [{"measurement": "Ratio Ki", "setting": "[2]", "value": 64.2}, {"measurement": "Ki", "setting": "[3]", "value": 1080, "unit": "nM"}, {"measurement": "Ki", "setting": "[4]", "value": 16.8, "unit": "nM"}]}, {"compound": "CCCN(CCC)CCc1cccc2c1CC(=O)N2", "values": [{"measurement": "Activity", "setting": "[5]", "value": "Active"}]}, {"compound": "CCCN(CCN1CCN(Cc2c[nH]c3ccccc23)CC1)C1CCc2c(O)cccc2C1", "note": "(configuration not stated)", "values": [{"measurement": "Ratio Ki", "setting": "[2]", "value": 25.6}, {"measurement": "Ki", "setting": "[3]", "value": 82.1, "unit": "nM"}, {"measurement": "Ki", "setting": "[4]", "value": 3.2, "unit": "nM"}]}, {"compound": "CCCN(CCN1CCN(C(=O)c2ccc3[nH]ccc3c2)CC1)C1CCc2nc(N)sc2C1", "note": "(racemic)", "values": [{"measurement": "Activity", "setting": "[1]", "value": "Dose-dependent effect"}, {"measurement": "Ratio Ki", "setting": "[2]", "value": 303}, {"measurement": "Ki", "setting": "[3]", "value": 1240, "unit": "nM"}, {"measurement": "Ki", "setting": "[4]", "value": 4.1, "unit": "nM"}]}, {"compound": "CCCN(CCN1CCN(C(=O)c2c[nH]c3ccccc23)CC1)[C@H]1CCc2nc(N)sc2C1", "values": [{"measurement": "Ratio Ki", "setting": "[2]", "value": 828}, {"measurement": "EC50", "setting": "[6]", "value": 0.87, "unit": "nM"}, {"measurement": "Ki", "setting": "[3]", "value": 902, "unit": "nM"}, {"measurement": "EC50", "setting": "[7]", "value": 86.4, "unit": "nM"}, {"measurement": "Ki", "setting": "[4]", "value": 1.09, "unit": "nM"}, {"measurement": "Emax", "setting": "[8]", "value": 91.6, "unit": "%"}]}, {"compound": "CCCN(CCN1CCN(Cc2ccc3[nH]ccc3c2)CC1)C1CCc2nc(N)sc2C1", "note": "(configuration not stated)", "values": [{"measurement": "Ratio Ki", "setting": "[2]", "value": 16.4}, {"measurement": "Ki", "setting": "[3]", "value": 132, "unit": "nM"}, {"measurement": "Ki", "setting": "[4]", "value": 8.07, "unit": "nM"}]}, {"compound": "CCCN(CCN1CCN(Cc2cc3ccccc3[nH]2)CC1)C1CCc2c(O)cccc2C1", "note": "(configuration not stated)", "values": [{"measurement": "Ratio Ki", "setting": "[2]", "value": 33.4}, {"measurement": "Ki", "setting": "[3]", "value": 183, "unit": "nM"}, {"measurement": "Ki", "setting": "[4]", "value": 5.48, "unit": "nM"}]}, {"compound": "CCCN(CCN1CCN(C(=O)c2cc3ccccc3[nH]2)CC1)[C@H]1CCc2nc(N)sc2C1", "values": [{"measurement": "Activity", "setting": "[9]", "value": "inactive"}, {"measurement": "EC50", "setting": "[6]", "value": 0.26, "unit": "nM"}, {"measurement": "Ki", "setting": "[3]", "value": 1070, "unit": "nM"}, {"measurement": "Ki", "setting": "[4]", "value": 1.84, "unit": "nM"}, {"measurement": "Emax", "setting": "[8]", "value": 101, "unit": "%"}]}, {"compound": "CCCN(CCN1CCN(c2ccc3[nH]ccc3c2)CC1)C1CCc2c(O)cccc2C1", "note": "(configuration not stated)", "values": [{"measurement": "Ratio Ki", "setting": "[2]", "value": 7.3}, {"measurement": "Ki", "setting": "[3]", "value": 76.4, "unit": "nM"}, {"measurement": "Ki", "setting": "[4]", "value": 10.4, "unit": "nM"}]}, {"compound": "CCCN(CCN1CCN(Cc2ccc3[nH]ccc3c2)CC1)C1CCc2c(O)cccc2C1", "note": "(configuration not stated)", "values": [{"measurement": "Ratio Ki", "setting": "[2]", "value": 64.5}, {"measurement": "Ki", "setting": "[3]", "value": 269, "unit": "nM"}, {"measurement": "Ki", "setting": "[4]", "value": 4.17, "unit": "nM"}]}, {"compound": "CCCN(CCN1CCN(C(=O)c2c[nH]c3ccccc23)CC1)C1CCc2nc(N)sc2C1", "note": "(racemic)", "values": [{"measurement": "Activity", "setting": "[1]", "value": "Dose-dependent effect"}, {"measurement": "Ratio Ki", "setting": "[2]", "value": 360}, {"measurement": "Ki", "setting": "[3]", "value": 1500, "unit": "nM"}, {"measurement": "Ki", "setting": "[4]", "value": 4.17, "unit": "nM"}]}, {"compound": "O=C1O[C@H]([C@@H](O)CO)C(O)=C1O", "note": "[ASCORBIC ACID]", "values": [{"measurement": "Activity", "setting": "[1]", "value": "Dose-dependent effect"}, {"measurement": "IC50", "setting": "[1]", "value": 24.9, "unit": "µM"}]}, {"compound": "CCCN(CCCN1CCN(C(=O)c2cc3ccccc3[nH]2)CC1)C1CCc2nc(N)sc2C1", "note": "(racemic)", "values": [{"measurement": "Ratio Ki", "setting": "[2]", "value": 334}, {"measurement": "Ki", "setting": "[3]", "value": 928, "unit": "nM"}, {"measurement": "Ki", "setting": "[4]", "value": 2.78, "unit": "nM"}]}, {"compound": "CCCN(CCN1CCN(C(=O)c2ccc3[nH]ccc3c2)CC1)[C@@H]1CCc2nc(N)sc2C1", "values": [{"measurement": "Ratio Ki", "setting": "[2]", "value": 49.7}, {"measurement": "Ki", "setting": "[3]", "value": 2630, "unit": "nM"}, {"measurement": "Ki", "setting": "[4]", "value": 52.8, "unit": "nM"}]}, {"compound": "CCCN(CCN1CCN(c2ccc3[nH]ccc3c2)CC1)[C@H]1CCc2nc(N)sc2C1", "values": [{"measurement": "Ratio Ki", "setting": "[2]", "value": 17.8}, {"measurement": "Activity", "setting": "[5]", "value": "Active"}, {"measurement": "EC50", "setting": "[6]", "value": 1.26, "unit": "nM"}, {"measurement": "Ki", "setting": "[3]", "value": 39, "unit": "nM"}, {"measurement": "EC50", "setting": "[7]", "value": 2.96, "unit": "nM"}, {"measurement": "Ki", "setting": "[4]", "value": 2.19, "unit": "nM"}, {"measurement": "Emax", "setting": "[8]", "value": 107, "unit": "%"}]}, {"compound": "CCCN(CCN1CCN(c2ccc(-c3ccccc3)cc2)CC1)[C@H]1CCc2nc(N)sc2C1", "values": [{"measurement": "EC50", "setting": "[6]", "value": 1.51, "unit": "nM"}, {"measurement": "EC50", "setting": "[7]", "value": 33.1, "unit": "nM"}, {"measurement": "Emax", "setting": "[8]", "value": 104, "unit": "%"}]}, {"compound": "CCCN(CCN1CCN(c2ccc3[nH]ccc3c2)CC1)[C@@H]1CCc2nc(N)sc2C1", "values": [{"measurement": "Ratio Ki", "setting": "[2]", "value": 8.46}, {"measurement": "Ki", "setting": "[3]", "value": 134, "unit": "nM"}, {"measurement": "Ki", "setting": "[4]", "value": 15.9, "unit": "nM"}]}, {"compound": "CCCN(CCN1CCN(c2nccc3ccccc23)CC1)[C@H]1CCc2nc(N)sc2C1", "values": [{"measurement": "Ratio Ki", "setting": "[2]", "value": 121}, {"measurement": "EC50", "setting": "[6]", "value": 0.82, "unit": "nM"}]}, {"compound": "CCCN(CCN1CCN(C(=O)c2ccc3[nH]ccc3c2)CC1)[C@H]1CCc2nc(N)sc2C1", "values": [{"measurement": "Ratio Ki", "setting": "[2]", "value": 736}, {"measurement": "Activity", "setting": "[9]", "value": "inactive"}, {"measurement": "EC50", "setting": "[6]", "value": 0.56, "unit": "nM"}, {"measurement": "Ki", "setting": "[3]", "value": 1030, "unit": "nM"}, {"measurement": "EC50", "setting": "[7]", "value": 70.7, "unit": "nM"}, {"measurement": "Ki", "setting": "[4]", "value": 1.4, "unit": "nM"}, {"measurement": "Emax", "setting": "[8]", "value": 107, "unit": "%"}]}, {"compound": "CCCN(CCN1CCN(C(=O)c2cc3ccccc3[nH]2)CC1)[C@@H]1CCc2nc(N)sc2C1", "values": [{"measurement": "Ki", "setting": "[3]", "value": 2560, "unit": "nM"}, {"measurement": "Ki", "setting": "[4]", "value": 54.1, "unit": "nM"}]}, {"compound": "CCCN(CCN1CCN(C(=O)c2c[nH]c3ccccc23)CC1)[C@@H]1CCc2nc(N)sc2C1", "values": [{"measurement": "Ratio Ki", "setting": "[2]", "value": 27.3}, {"measurement": "Ki", "setting": "[3]", "value": 1320, "unit": "nM"}, {"measurement": "Ki", "setting": "[4]", "value": 48.2, "unit": "nM"}]}, {"compound": "CCCN(CCN1CCN(C(=O)c2cc3ccccc3[nH]2)CC1)C1CCc2nc(N)sc2C1", "note": "(racemic)", "values": [{"measurement": "Activity", "setting": "[1]", "value": "Dose-dependent effect"}, {"measurement": "Ki", "setting": "[3]", "value": 852, "unit": "nM"}, {"measurement": "Ki", "setting": "[4]", "value": 4.59, "unit": "nM"}]}]}
